Experimental data published in ChEMBL document CHEMBL5303300, “EUbOPEN Chemogenomics Library - Multiplex” (2023).
“And” between values parts separate entries of the source, which are not always exact repeats. Equal entries are not always repeated.

Tested on: HEK-293T
Assay: Multiplex assay against HEK293T
Assay type: toxicity, cell-based
Conditions: human, number of replicates 2
In short: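 Live cells were stained at seeding with Hoechst33342, BioTracker Green Microtubule Cytoskeleton Dye, MitoTracker Red and Annexin V Alexa Fluor 680. Following compound addition, they were imaged on a CQ1 microscope at 37°C and 5% CO2 and gated by CellPathfinder machine learning into Hoechst high-intensity objects or normal cells, with normal cells split into healthy, pyknosed or fragmented nuclei and pyknosed cells into mitotic or apoptotic. Tubulin, mitochondrial-mass and membrane-permeability phenotypes are per cents of healthy-nucleus cells.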

[1] = 12 h, 1 µM, compound concentration 1 uM
[2] = 12 h, 10 µM, compound concentration 10 uM
[3] = 24 h, 1 µM, compound concentration 1 uM
[4] = 24 h, 10 µM, compound concentration 10 uM
[5] = 48 h, 1 µM, compound concentration 1 uM
[6] = 48 h, 10 µM, compound concentration 10 uM

## C[C@@H](OC[C@@]1(c2ccccc2)CC[C@]2(CCC(=O)N2)CN1)c1cc(C(F)(F)F)cc(C(F)(F)F)c1 [ROLAPITANT]
[1]
  Population Apoptotic (%): 57% and 49%
  Population Fragmented Nuclei (%): 6% and 4%
  Population Healthy Nuclei (%): 72% and 81%
  Population Hoechst High Intensity Objects (%): 7% and 8%
  Population Membrane Permeable-Phenotype (%): 5% and 3%
  Population Mitochondria Different-Phenotype (%): 25% and 28%
  Population Mitotic Cells (%): 42% and 50%
  Population Normal (%): 92% and 91%
  Population Pyknosed Nuclei (%): 21% and 14%
  Population Tubulin-Different-Phenotype (%): 66% and 80%
  Total Cell Count: 453 and 616
[2]
  Population Apoptotic (%): 56% and 70%
  Population Fragmented Nuclei (%): 4%
  Population Healthy Nuclei (%): 80% and 77%
  Population Hoechst High Intensity Objects (%): 11% and 6%
  Population Membrane Permeable-Phenotype (%): 4% and 2%
  Population Mitochondria Different-Phenotype (%): 35% and 40%
  Population Mitotic Cells (%): 44% and 29%
  Population Normal (%): 88% and 93%
  Population Pyknosed Nuclei (%): 15% and 17%
  Population Tubulin-Different-Phenotype (%): 81% and 86%
  Total Cell Count: 563 and 415
[3]
  Population Apoptotic (%): 63% and 53%
  Population Fragmented Nuclei (%): 8% and 6%
  Population Healthy Nuclei (%): 75% and 80%
  Population Hoechst High Intensity Objects (%): 6% and 9%
  Population Membrane Permeable-Phenotype (%): 3% and 2%
  Population Mitochondria Different-Phenotype (%): 12% and 13%
  Population Mitotic Cells (%): 36% and 46%
  Population Normal (%): 93% and 90%
  Population Pyknosed Nuclei (%): 15% and 12%
  Population Tubulin-Different-Phenotype (%): 51% and 61%
  Total Cell Count: 631 and 823
[4]
  Population Apoptotic (%): 61%
  Population Fragmented Nuclei (%): 7%
  Population Healthy Nuclei (%): 81% and 77%
  Population Hoechst High Intensity Objects (%): 12% and 9%
  Population Membrane Permeable-Phenotype (%): 3%
  Population Mitochondria Different-Phenotype (%): 21% and 27%
  Population Mitotic Cells (%): 38%
  Population Normal (%): 87% and 90%
  Population Pyknosed Nuclei (%): 11% and 15%
  Population Tubulin-Different-Phenotype (%): 70% and 69%
  Total Cell Count: 730 and 604
[5]
  Population Apoptotic (%): 35% and 28%
  Population Fragmented Nuclei (%): 12% and 11%
  Population Healthy Nuclei (%): 82% and 83%
  Population Hoechst High Intensity Objects (%): 8% and 11%
  Population Membrane Permeable-Phenotype (%): 5% and 3%
  Population Mitochondria Different-Phenotype (%): 1% and 2%
  Population Mitotic Cells (%): 64% and 71%
  Population Normal (%): 91% and 88%
  Population Pyknosed Nuclei (%): 4% and 5%
  Population Tubulin-Different-Phenotype (%): 23% and 39%
  Total Cell Count: 1671
[6]
  Population Apoptotic (%): 50% and 48%
  Population Fragmented Nuclei (%): 11% and 8%
  Population Healthy Nuclei (%): 83% and 84%
  Population Hoechst High Intensity Objects (%): 9%
  Population Membrane Permeable-Phenotype (%): 6% and 3%
  Population Mitochondria Different-Phenotype (%): 4% and 11%
  Population Mitotic Cells (%): 49% and 51%
  Population Normal (%): 90%
  Population Pyknosed Nuclei (%): 5% and 7%
  Population Tubulin-Different-Phenotype (%): 53% and 48%
  Total Cell Count: 1126 and 904

## CCCNc1ccc2ncc(-c3ccncc3)n2n1
[1]
  Population Apoptotic (%): 56% and 50%
  Population Fragmented Nuclei (%): 3% and 4%
  Population Healthy Nuclei (%): 81% and 85%
  Population Hoechst High Intensity Objects (%): 7% and 8%
  Population Membrane Permeable-Phenotype (%): 2%
  Population Mitochondria Different-Phenotype (%): 26% and 15%
  Population Mitotic Cells (%): 43% and 49%
  Population Normal (%): 92% and 91%
  Population Pyknosed Nuclei (%): 14% and 9%
  Population Tubulin-Different-Phenotype (%): 64% and 54%
  Total Cell Count: 500 and 609
[2]
  Population Apoptotic (%): 55% and 50%
  Population Fragmented Nuclei (%): 4% and 5%
  Population Healthy Nuclei (%): 89% and 87%
  Population Hoechst High Intensity Objects (%): 6% and 5%
  Population Membrane Permeable-Phenotype (%): 2% and 1%
  Population Mitochondria Different-Phenotype (%): 32% and 26%
  Population Mitotic Cells (%): 44% and 50%
  Population Normal (%): 93% and 94%
  Population Pyknosed Nuclei (%): 6% and 7%
  Population Tubulin-Different-Phenotype (%): 62% and 61%
  Total Cell Count: 481 and 583
[3]
  Population Apoptotic (%): 60% and 48%
  Population Fragmented Nuclei (%): 5% and 7%
  Population Healthy Nuclei (%): 88% and 86%
  Population Hoechst High Intensity Objects (%): 11% and 15%
  Population Membrane Permeable-Phenotype (%): 3% and 2%
  Population Mitochondria Different-Phenotype (%): 17% and 6%
  Population Mitotic Cells (%): 39% and 51%
  Population Normal (%): 88% and 84%
  Population Pyknosed Nuclei (%): 6%
  Population Tubulin-Different-Phenotype (%): 47% and 48%
  Total Cell Count: 684 and 692
[4]
  Population Apoptotic (%): 66% and 48%
  Population Fragmented Nuclei (%): 2% and 4%
  Population Healthy Nuclei (%): 87%
  Population Hoechst High Intensity Objects (%): 8% and 9%
  Population Membrane Permeable-Phenotype (%): 1%
  Population Mitochondria Different-Phenotype (%): 41% and 35%
  Population Mitotic Cells (%): 33% and 51%
  Population Normal (%): 91% and 90%
  Population Pyknosed Nuclei (%): 9% and 8%
  Population Tubulin-Different-Phenotype (%): 64% and 66%
  Total Cell Count: 490 and 643
[5]
  Population Apoptotic (%): 52% and 37%
  Population Fragmented Nuclei (%): 14%
  Population Healthy Nuclei (%): 80% and 81%
  Population Hoechst High Intensity Objects (%): 16% and 21%
  Population Membrane Permeable-Phenotype (%): 3% and 1%
  Population Mitochondria Different-Phenotype (%): 5% and 6%
  Population Mitotic Cells (%): 47% and 62%
  Population Normal (%): 83% and 78%
  Population Pyknosed Nuclei (%): 4%
  Population Tubulin-Different-Phenotype (%): 33% and 47%
  Total Cell Count: 935 and 824
[6]
  Population Apoptotic (%): 55% and 68%
  Population Fragmented Nuclei (%): 4% and 3%
  Population Healthy Nuclei (%): 82% and 86%
  Population Hoechst High Intensity Objects (%): 15% and 8%
  Population Membrane Permeable-Phenotype (%): 2% and 1%
  Population Mitochondria Different-Phenotype (%): 49% and 55%
  Population Mitotic Cells (%): 44% and 31%
  Population Normal (%): 84% and 91%
  Population Pyknosed Nuclei (%): 13% and 9%
  Population Tubulin-Different-Phenotype (%): 70% and 66%
  Total Cell Count: 503 and 413
